Consider five molecules from ChEMBL document CHEMBL1121804, “Cognition-activating properties of 3-(Aryloxy)pyridines” (J Med Chem, 1981).

Assay [1] deals with Mus musculus. The experiment in a line: Compound was tested for cognitive activity by measuring retention for passive avoidance learning in mice at dose 0.63 mg/kg. It is filed as functional, organism-based. Details: dose 0.63 mg/kg. In short, it runs like this: (§1)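 Male CF-1 mice (19–21 g at shipment), 20 per dose group, each used once. Given ip an aqueous solution or methocel suspension 1 h before footshock training, with a saline group run alongside. Retention test: mouse placed on an outer shelf of the box; entering within 60 s scored as not retained. Value is percent retention. Days with control retention outside 65–75% were discarded.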

For assay [2], the species on record is Mus musculus.
The subject of assay [3] is Mus musculus. The experiment in a line: Compound was tested for cognitive activity by measuring retention for passive avoidance learning in mice at dose 0.32 mg/kg. It is filed as functional, organism-based. Further details: dose 0.32 mg/kg. In short, it runs like this: as §1
Assay [4] has as its system Mus musculus. As to the kind of experiment: Retention for passive avoidance learning in mice at dose 2.5 mg/kg. It is filed as functional, organism-based. Details: dose 2.5 mg/kg. In short, it runs like this:
(§2)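 Naive male CF-1 mice (19–21 g at shipment), 20 per dose, each used once. Dosed i.p. as an aqueous solution or methocel suspension 1 h before footshock training, with a saline group run in parallel. At the test, mice were placed on an outside shelf; entering the box within 60 s counted as no retention. Values are percent retention. A day was discarded unless controls scored 65–75%.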

Assay [5] has as its system Mus musculus. The experiment in a line: Compound was tested for cognitive activity by measuring retention for passive avoidance learning in mice at dose 1.25 mg/kg. It is filed as functional, organism-based. Details: dose 1.25 mg/kg. Summed up: as §1
The subject of assay [6] is Mus musculus. As to the kind of experiment: Compound was tested for cognitive activity by measuring retention for passive avoidance learning in mice at dose 0.15 mg/kg. It is filed as functional, organism-based. Details: dose 0.15 mg/kg. Summed up:
as §1

Assay [7] has as its system Mus musculus. The experiment in a line: Compound was tested for cognitive activity by measuring retention for passive avoidance learning in mice at dose 2.5 mg/kg. Details: dose 2.5 mg/kg. It is filed as functional, organism-based. In short, it runs like this:
as §1

The test system of assay [8] is Mus musculus. As to the kind of experiment: Retention for passive avoidance learning in mice at dose 20 mg/kg. It is filed as functional, organism-based. Details: dose 20 mg/kg. Summed up: as §2
The subject of assay [9] is Mus musculus. The experiment in a line: Compound was tested for cognitive activity by measuring retention for passive avoidance learning in mice at dose 40 mg/kg. It is filed as functional, organism-based. Further details: dose 40 mg/kg. In short, it runs like this:
as §2

Assay [10] has as its system Mus musculus. The experiment in a line: Compound was tested for cognitive activity by measuring retention for passive avoidance learning in mice at dose 10 mg/kg. It is filed as functional, organism-based. Details: dose 10 mg/kg. Summed up:
as §1

Assay [11] concerns Mus musculus. As to the kind of experiment: Compound was tested for lethality in mice at a dose 80 mg/kg intraperitoneally; L denotes lethal at this dose. It is filed as functional, organism-based. Details: dose 80 mg/kg. In short, it runs like this: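 Male CF-1 mice, 20 per group, were given the agent i.p. as an aqueous solution or methocel suspension 1 h before passive-avoidance training. The table entry L marks a dose that killed the animals.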

The subject of assay [12] is Mus musculus. The experiment in a line: Retention for passive avoidance learning in mice at dose 5 mg/kg. It is filed as functional, organism-based. Details: dose 5 mg/kg. Summed up:
as §2

For assay [13], the species on record is Mus musculus. This is another data set of the same source.
Assay [14] is filed under the species Mus musculus. This is another data set of the same source.

In the case of `CN1CCC[C@H]1c1cccnc1`, the Retention with Mus musculus [1] was 75%; in the assay filed under Mus musculus [2], “Lethal”; in the assay on Mus musculus [3], 70%; in the assay on Mus musculus [4] it was 27%; with Mus musculus [5], 53%.
Consider `C[C@H](N)Cc1ccccc1`, for which the Retention in the assay on Mus musculus [6] was found to be 45%; with Mus musculus [1], 100%; with Mus musculus [3] it was 80%; in the assay on Mus musculus [7] it was 65%; with Mus musculus [5], 60%.
Consider `C1CCc2nnnn2CC1`, for which the Retention with Mus musculus [8] is 80%; in the assay with Mus musculus [9], 80%; in the assay with Mus musculus [10] it was 65%; with Mus musculus [11], “Lethal at this dose”; in the assay on Mus musculus [12] it was 80%.
Take `CNC(=O)Oc1ccc2c(c1)[C@]1(C)CCN(C)[C@@H]1N2C`: the Retention in the assay with Mus musculus [6] was 45%; in the assay on Mus musculus [3] it was 35%; in the assay filed under Mus musculus [13] it was “Lethal”.
As to `N[C@@H]1C[C@H]1c1ccccc1.N[C@H]1C[C@@H]1c1ccccc1`, the Retention was 55% in the assay on Mus musculus [8], 80% in the assay on Mus musculus [10], “Lethal at this dose” in the assay listed under Mus musculus [14] and 75% with Mus musculus [12].
